Results published in ChEMBL document CHEMBL4118203, “Optimized synthesis and antiproliferative activity of desTHPdactylolides” (Bioorg Med Chem, 2018).

Key:
[1] = system: LNCaP; assay: Antiproliferative activity against docetaxel-sensitive human LNCAP cells after 3 days by WST-1 assay; type: functional, cell-based; settings: 72 h
Summary of the method: (§1)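 Cells grown at 37 °C, 5% CO2: PC-3 and LNCaP in RPMI-1640, DU145 in EMEM, each with 10% FBS and 1% penicillin/streptomycin. Plated at 3,200 cells/well and exposed to a range of doses for 3 days, with DMSO vehicle control. WST-1 reagent was then added for 3 h at 37 °C and absorbance read at 430 nm. IC50 is the mean of at least triplicate runs.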

[2] = system: DU-145; assay: Antiproliferative activity against docetaxel-sensitive human DU145 cells after 3 days by WST-1 assay; type: functional, cell-based; settings: DU-145, 72 h; summary of the method: as §1
[3] = Antiproliferative activity against human PC3/DTX cells after 3 days by WST-1 assay; type: functional, cell-based; settings: 72 h
Summary of the method: (§2)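 Docetaxel-resistant lines were derived from DU145 or PC-3 over one year by stepwise-increasing docetaxel, starting at the parental IC50. Cells were kept continuously in docetaxel, with medium changed every 2–3 days. For the assay, cells were plated at 3,200/well and treated with a dose range for 3 days against DMSO vehicle. WST-1 was added for 3 h at 37 °C and absorbance read at 430 nm. IC50 is the mean of at least triplicates.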

[4] = Antiproliferative activity against human DU145/DTX cells after 3 days by WST-1 assay; type: functional, cell-based; settings: DU-145, 72 h; summary of the method: as §2
[5] = system: PC-3; assay: Antiproliferative activity against docetaxel-sensitive human PC3 cells after 3 days by WST-1 assay; type: functional, cell-based; settings: PC-3, 72 h; summary of the method: as §1
[6] = Resistance index, ratio of IC50 for human PC3/DTX cells to IC50 for docetaxel-sensitive human PC3 cells; type: functional
[7] = Resistance index, ratio of IC50 for human DU145/DTX cells to IC50 for docetaxel-sensitive human DU145 cells; type: functional
[8] = system: PC-3; assay: Antiproliferative activity against human PC3 cells after 72 hrs by methylene blue staining based assay; type: functional, cell-based; settings: PC-3, 72 h

Compound	IC50 [1] [µM]	IC50 [2] [µM]	IC50 [5] [µM]	IC50 [8] [µM]	IC50 [3] [µM]	IC50 [4] [µM]	Ratio IC50 [6]	Ratio IC50 [7]
C/C1=C/C=C/C(=O)O[C@@H](CO)C/C(C)=C/COCC/C=C/C(=O)C1	> 30	> 30	> 30	–	> 30	> 30	–	–
COc1ccc(COC[C@H]2C/C(C)=C/COCC/C=C/C(=O)C/C(C)=C\C=C\C(=O)O2)cc1	2.85	3.16	6.31	–	3.77	3.2	0.6	1
COc1ccc(COC[C@@H]2C/C(C)=C/COCC/C=C/C(=O)C/C(C)=C\C=C\C(=O)O2)cc1	8.27	9.21	7.66	–	> 20	> 20	>2.6	>2.2
C=C1C[C@H]2C/C=C/C(=O)C/C(C)=C\C=C\C(=O)OC(C=O)C/C(C)=C/[C@@H](C1)O2 (stereo not given in full)	–	–	–	0.75	–	–	–	–
CC(=O)O[C@@]12CO[C@@H]1C[C@H](O)[C@@]1(C)C(=O)[C@H](O)C3=C(C)[C@@H](OC(=O)[C@H](O)[C@@H](NC(=O)OC(C)(C)C)c4ccccc4)C[C@@](O)([C@@H](OC(=O)c4ccccc4)[C@H]21)C3(C)C [DOCETAXEL ANHYDROUS]	0.0002	0.0012	0.0019	–	2.34	8.58	1232	7150

More lines, main results first:

IC50 [1] [µM]	IC50 [2] [µM]	IC50 [5] [µM]	IC50 [8] [µM]	Compound	IC50 [3] [µM]	IC50 [4] [µM]	Ratio IC50 [6]	Ratio IC50 [7]
3.22	5.41	5.27	–	C/C1=C/C=C/C(=O)O[C@@H](C=O)C/C(C)=C/COCC/C=C/C(=O)C1	4.41	8.03	0.8	1.5
19.3	17.8	16.1	3.05	C/C1=C/C=C/C(=O)O[C@H](CO)C/C(C)=C/COCC/C=C/C(=O)C1	14.4	14.1	0.9	0.8
13.5	11.6	11.9	4.02	C/C1=C/C=C/C(=O)O[C@H](C=O)C/C(C)=C/COCC/C=C/C(=O)C1	15.4	15.3	1.3	1.3
